The values below come from article PMC2587450 (International journal of cancer. Journal international du …, 2008).

In data set [1] the test system is dHMVEC. The data set is described as follows: Apoptosis assays in dHMVEC. The data set is classed as cell-based, human. Particulars: 2 μM. An outline of the steps:
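Primary adult dermal microvascular endothelial cells (passages 5–8, complete EBM-2). Annexin V: 2 μM test compound 16 h in complete EBM-2, cells detached, annexin V-FITC stained, two-colour flow cytometry within 1 h. Caspase 3: ±2 μM 16 h in complete medium, vincristine 50 μg/ml as positive control, lysates read by colorimetric ELISA at 450 nm. Morphology: 90% confluent cells, 2 μM 24 h, 2% paraformaldehyde-fixed, phase contrast 200×.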

For another data set, the system named is MV3. The data set is described as follows: Apoptosis in MV3 melanoma cell line. In kind it is cell-based. Particulars: MV3 human melanoma cell line (data not shown).
For data set [2], the system named is MV3 melanoma-induced angiogenesis. The data set is described as follows: MV3 tumor-induced angiogenesis in quail embryonic CAM. The data set is classed as in vivo, Japanese quail (Coturnix coturnix japonica). Particulars: MV3 on quail CAM, 20 μg daily, day 12. The essentials:
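Japanese quail eggs ethanol-cleaned, kept at 37°C without CO₂ to embryonic day 3, then opened and contents moved to 6-well plates at 37°C. Day 6: MV3 cells (1 × 10⁷/50 μl PBS) applied onto CAM; after 24 h growth, 20 μg test compound per 50 μl PBS daily. Tumors excised and weighed; remaining membrane slide-mounted, fractal dimension (Df) measured in square area opposite the tumor.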

In the next data set the test system is B16F10 mouse melanoma. The experiment in a line: B16F10 melanoma growth in syngeneic C57BL/6 mice. In kind it is in vivo. To be noted: for effect on tumor growth, i.p. route: B16F10 melanoma model. The essentials:
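Daily caliper volumes (width² × length × 0.52). Formalin-fixed paraffin 5-μm sections: anti-von Willebrand factor vessels counted in 10 high-power fields (400×) and averaged, blinded, 3 investigators; colorimetric TUNEL; S.D. from 5 animals.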

Data set [3] relates to dHMVEC. The data set is described as follows: dHMVEC proliferation assay. The data set is classed as cell-based, human. Particulars: BrdUrd, induced by 2% FBS or 50 ng/ml hrVEGF or vpVEGF, 2 μM obtustatin for VEGF.
For a further data set, the system named is B16F10. The data set is described as follows: Apoptosis in B16F10 melanoma cell line. The data set is classed as cell-based. Particulars: B16F10 mouse melanoma cell line (data not shown).
The format of data set [4] is in vivo, mouse. To be noted: mice, Western blot, variety of time intervals. In general terms: A western blot detects proteins with antibodies after separation by electrophoresis.
Data set [5] is classed as in vivo, mouse. Particulars: mice.
In another data set the test system is α1β1 integrin. Particulars: reduced disulfide bonds, cysteines blocked with vinylpyridine; cited from earlier work.
For data set [6] the following is noted: cited from earlier work.

Consider obtustatin, for which the “caspase 8, fluorescent ELISA and Western blot” value in the data set with dHMVEC [1] (2 hours) was “appears to be activated”. In addition, in the data set with dHMVEC [1] (16 hours (ELISA)), the “caspase 3, colorimetric ELISA and Western blot” value is listed as “release of caspase 3”. The “annexin V binding (early apoptosis), flow cytometry” value in the data set on dHMVEC [1] (16 hours, complete EBM-2 media) was “annexin V binds to the surface of dHMVEC”. In addition, the cell morphology entry in the data set with dHMVEC [1] (24 hours, complete medium with 5% FBS) is reported as “typical apoptotic morphology”. The apoptosis induction result in the data set with MV3 and in the data set on B16F10 was “no apoptotic properties” in each case. In addition, the “tumor-induced angiogenesis, angiogenesis index as fractal dimension (Df)” value in data set [2] was “significantly diminished”. For the same molecule, the “effect on tumor growth, i.p. route” value is on record as “no effect on tumor growth” with B16F10 mouse melanoma (2.5 mg/kg i.p. (data not shown)) and “only slightly, close to no significant ratio tumor suppression” in the data set on B16F10 mouse melanoma (5 mg/kg i.p. (data not shown)). Moreover, the “vessel number in paraffin sections of tumor (anti-von Willebrand factor)” value in the data set on B16F10 mouse melanoma (B16F10 melanoma, obtustatin treated animals vs control) is listed as “significant reduction of vessel number”. Further, the “TUNEL staining of endothelial cells in tumor sections” value with B16F10 mouse melanoma (B16F10 melanoma, obtustatin-treated animals) is given as “positive staining of DNA strand breaks”. Moreover, the “body weight during multiple injections” value in the data set with B16F10 mouse melanoma (melanoma experiments in mice, 5 and 2.5 mg/kg i.v., multiple injections) was “did not show any changes in body weight”. Moreover, the endothelial cell proliferation result in the data set with dHMVEC [3] was “potent inhibitor of endothelial cell proliferation”. Also, in data set [4], the “detection in blood plasma after i.p. injection” value was “not detectable”. In addition, the “behavioral signs and body weight” value in data set [5] (single i.v. doses up to 20 mg/kg, 10 days observation) is given as “did not reveal any toxic side effects”. Besides, the “H&E sections of liver” value in data set [5] (single i.v., 10 mg/kg and 20 mg/kg groups, after 10 days) was “small areas of inflammations and necrotic patches in liver”. Also, the “H&E sections of spleen” value in [5] (single i.v., 20 mg/kg group, after 10 days) is recorded as “significant necrotic patches in all animals”. For the same molecule, the “H&E sections of brain, lung, kidney, liver and spleen” value in [5] (single i.v., all concentrations up to 7 mg/kg, after 10 days) is on record as “no effects”.
Turning to “Ethylpyridylated(EP)-obtustatin [EP-obtustatin]”, in [2], the “tumor-induced angiogenesis, angiogenesis index as fractal dimension (Df)” value is “no activity”. Further, the “change of activity against α1β1 integrin versus native obtustatin” value with α1β1 integrin is given as “over four orders of magnitude decreasing activity”.
As to `O=c1[nH]cc(F)c(=O)[nH]1` [5-fluorouracil (5-FU), 5-fluorouracil], the half life time result in data set [6] is “about 100 minutes”.
